Bioassay records as filed in PubChem.
ROMK mod: modulators of human ROMK potassium channel; hit rate 2% among 130,000; B-score at 10 µM; AID 1918; Tet-inducible ROMK, thallium flux fluorescence; actives lie on both sides; P48048;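 active means signal ratio slope over the read window, or its plate-corrected B-score, at least 3 SD from the plate mean, either direction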;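 further: B-score of the F/F0 ratio slope over 7 to 12 s after thallium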
Target sequence (P48048 whole entry, looked up): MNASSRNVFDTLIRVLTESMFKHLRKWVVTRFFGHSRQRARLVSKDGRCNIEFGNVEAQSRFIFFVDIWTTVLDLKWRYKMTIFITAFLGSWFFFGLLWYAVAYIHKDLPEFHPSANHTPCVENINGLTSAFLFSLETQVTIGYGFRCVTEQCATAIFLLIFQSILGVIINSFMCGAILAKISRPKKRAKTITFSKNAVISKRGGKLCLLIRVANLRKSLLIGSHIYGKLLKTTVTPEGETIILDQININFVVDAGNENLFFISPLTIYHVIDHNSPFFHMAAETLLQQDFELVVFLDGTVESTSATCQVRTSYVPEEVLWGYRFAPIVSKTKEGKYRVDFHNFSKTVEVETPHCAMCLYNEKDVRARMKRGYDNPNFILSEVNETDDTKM
Biofilm kill mix: mixtures killing C. albicans biofilm; C. albicans biofilm persisters + clotrimazole, fluorescence viability; primary screen in compound mixtures of four per well; inhibition, % at 7.6 µM; hit rate 0.02% among 120,000; AID 1242;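 active means inhibition above 30.3% in the primary screen of four-compound pools, then above 30% when the compound was retested; inconclusive means passed the primary limit but could not be retested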;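 further: compounds exposed to preformed 24 h biofilms for 48 h; 0% = untreated biofilm control and 100% = clotrimazole plus chlorhexidine kill blank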
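Test system: C. albicans biofilms. Buffer or medium: RPMI/MOPS medium, pH 7.0. Timing: 48 h compound exposure at 37 °C. Technique: Alamar Blue fluorescence. Evaluation: percent inhibition of biofilm viability.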
Pf gamet viab: inhibitors of late stage P. falciparum gametocyte viability; P. falciparum stage V gametocytes, ATP luminescence, 24 h; inhibition, % at 10.9 µM; AID 743093; hit rate 0.065% among 150,000;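 active means inhibition above the mean plus 3 SD of compounds within the control limits, set per campaign, cut at about 38% in these data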;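 further: 0% = DMSO wells and 100% = medium only without gametocytes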
ROMK retest: retested hit modulating human ROMK potassium channel. hit rate 54% among 3,000. normalized thallium flux (F/F0 slope) at 10 µM. ROMK thallium flux, fluorescence ratio; hits give low values. shares compounds with ROMK mod;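 active means Flux at 10 µM at least 3 SD below or above vehicle control mean in one or both replicates; inconclusive means no clear call, values can overlap the other calls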
* hit, by the source's call; ? = inconclusive; · = no result given. This excerpt belongs to a sample that is enriched for hits.

SMILES	ROMK mod	Biofilm kill mix	Pf gamet viab	ROMK retest
Cc1ccc(C(=O)/C=C/c2ccc3ncccc3c2)cc1	·	·	-19.3	·
COc1ccc(-c2csc(NC(=O)c3ccccc3NS(=O)(=O)c3ccc(F)c(F)c3)n2)cc1	-0.386	-24.4	13.0	·
COc1ccc(N(C(C)C(=O)N/N=C/c2cccnc2)S(C)(=O)=O)cc1 (stereo not drawn)	1.25	8.9	4.5	·
Cc1cc(C)c2c(n1)nn1c(N3CCN(c4ccccc4C)CC3)cc(C)nc21	0.161	·	·	·
Cn1c(=O)c2cc3ccc(Cl)cc3nc2n(C)c1=O	-0.271	19.3	25.6	·
CCN1C(=S)N[C@@H](CCc2ccccc2)C(C(=O)OC)=C1C	·	·	14.8	·
C=CCn1c(SCc2ccc(C(=O)Nc3nccs3)cc2)nnc1-c1ccc(C)c(Cl)c1	·	4.0	3.4	0.0731
COc1ccc(-c2nc3ccccn3c2/N=C/c2ccc(OC)c(OC)c2)cc1O	-0.253	4.8	·	·
CCOC(=O)C1=C(C)OC(N)=C(C#N)C1c1cccc(C)c1 (stereo not drawn)	0.0636	27.2	0.2	·
COc1cc(Nc2ncnc(N)n2)cc(OC)c1	-0.0896	13.8	-6.5	·
CCCCCc1cc(=O)oc2c(C(CCN(CC)CC)c3cc(OC)c(OC)c(OC)c3)c(OC)cc(OC)c12 (stereo not drawn)	·	13.3	·	·
CC(C)(C)C(=O)Cn1c(=N)n(Cc2ccccc2Cl)c2ccccc21	-2.34	·	·	·
CCCCc1nc2ccccc2c(NC(=O)CNC(C)(C)C)c1CCC	-2.79*	·	·	0.0547*
Cc1cccc(N(C(=O)c2csnn2)C(C(=O)NC(C)(C)C)c2cccnc2)c1 (stereo not drawn)	2.18*	3.0	-16.1	0.0769
COCCNC(=O)c1cc(-c2ccccc2)n(Cc2cc(C)no2)n1	·	·	3.4	·
CCNC(=O)c1c(O)c2ccccc2[nH]c1=O	2.56*	·	·	0.0891
Nc1n[nH]c(N)c1N=Nc1ccc2c(c1)OCO2	1.65	10.1	-10.5	·
CCCCNC(=O)/C(C#N)=C/c1cccnc1	-3.27*	3.2	-15.2	0.05*
COc1cccc(NC(=O)c2cc([N+](=O)[O-])ccc2NCc2cccnc2)c1	-6.66*	7.3	·	0.0297*
O=S(=O)(c1ccc(Cl)cc1)N1CCCC(C(F)(F)F)C1 (stereo not drawn)	0.56	16.7	2.9	·
N#Cc1cc(-c2ccccc2)nc(Oc2ccccc2)n1	-0.0866	11.9	9.7	·
CC(=O)N(C(C)=O)S(=O)(=O)c1ccc(N=NN2CCCCC2)cc1	1.89	10.7	-17.1	·
O=C(N/C(=C/c1cccc([N+](=O)[O-])c1)C(=O)N1CCCCC1)c1cccs1	0.228	16.4	-2.0	·
Cc1cccc(NC(=O)C2C3C=CC(O3)C2C(=O)O)c1C (stereo not drawn)	·	·	-18.6	·
Cc1ccc(-c2nc(CSCC(=O)N3CCCC3)c(C)o2)cc1	0.0197	·	27.7	·
SMILES	ROMK mod	Biofilm kill mix	Pf gamet viab	ROMK retest
CC(=C/c1ccccc1)/C=C1/SC(N2CCOCC2)=NC1=O	·	·	·	0.0535*
O=C(/C=C/c1cccc(Br)c1)N1CCN(c2cccc(C(F)(F)F)c2)CC1	-0.333	3.7	-10.8	·
Cc1ccc(NC(=O)Nc2ccnc(-c3cccnc3)n2)cc1	3.08	7.0	-8.3	·
CN=C1S/C(=C\c2cn(CC(=O)OC)c3ccccc23)C(=O)N1C	0.78*	3.7	-3.3	0.0762
COc1ccc([C@H]2[C@H](C(=O)OC(C)(C)C)N3N=Cc4ccccc4C3C23C(=O)c2ccccc2C3=O)cc1OC (stereo partly drawn)	·	13.7	·	·
CCc1c(O)cc(=O)n(-c2ccccc2)c1-c1ccccc1	1.53	20.6	-22.0	·
COCC1CCN(Cc2nc(-c3ccc(OC)cc3)no2)CC1	-0.593	-10.2	-4.8	·
COc1ccccc1CN(Cc1cc2cc(C)cc(C)c2[nH]c1=O)Cc1nnnn1CC1CCCO1 (stereo not drawn)	-4.07*	·	-12.1	0.0655*
O=C1/C(=C/c2cccc(Br)c2)SC(=S)N1/N=C/c1cc([N+](=O)[O-])ccc1O	0.851	-7.5	8.8	·
COCCNC(=O)c1cccc(OC2CCN(Cc3ccc(Cl)c(F)c3)CC2)c1	·	·	-7.7	·
COc1ccc(-c2nn(-c3ccccc3)cc2CO)cc1	0.0314	·	-23.0	·
O=C1N=C(N2CCOCC2)S/C1=C\c1ccncc1	·	24.3	-3.4	·
Cc1cc(NC(=O)CSc2nnc(-c3c[nH]c4ccccc34)n2-c2ccc(F)cc2)no1	·	15.9	·	·
CCOC(=O)/C(C#N)=C/c1cc2ccc(C)cc2nc1Cl	-0.173	5.2	-12.9	·
COc1ccc(Cl)cc1NC(=S)N(CCCN1CCOCC1)Cc1cn(C)c2ccccc12	-3.86*	19.1	·	0.0779
CCCNCC(O)COc1ccccc1C(=O)CCc1ccccc1 (stereo not drawn)	·	4.2	·	·
COc1ccc(-c2ccnc(-c3ccc(O)cc3)n2)cc1	3.17*	-4.2	-11.6	0.0859
COC(=O)Cn1cc(C#N)c2ccccc21	0.785	9.0	·	·
CC(C)(C)n1nnnc1C(c1cccc(C#N)c1)N1CCCc2ccccc21 (stereo not drawn)	-3.96*	·	-7.2	0.0646*
